# Screening data from PubChem.
# Hits are enriched below; roughly 2.1% of the tested compounds scored in any of these assays.
# DNMT1 block = human DNMT1 methyltransferase inhibitors, primary screen, biochemical, molecular beacon, fluorescence, HinP1I cleavage, uHTS | DNA (cytosine-5)-methyltransferase 1 (Homo sapiens), P26358 | inhibition (reported as % activation of signal), % at 10 µM | 360,000 tested, 0.83% active; in the data active = inhibition above about 50%
# SUMO1 PPI mod = modulators of SUMO1 protein-protein interactions, primary screen, biochemical, uHTS | Small ubiquitin-related modifier 1 (Homo sapiens), P63165 | SUMO1 binding to a labelled peptide, TR-FRET, 1 h | inhibition, % at 20 µM | 360,000 tested, 0.33% active | AID 602429, 2012; in the data active = inhibition above about 37%
# Target sequence (P63165 whole entry, looked up): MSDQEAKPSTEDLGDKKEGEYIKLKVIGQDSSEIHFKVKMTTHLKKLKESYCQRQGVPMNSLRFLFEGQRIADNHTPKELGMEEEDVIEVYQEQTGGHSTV
# Scp1 inh = Scp-1 phosphatase inhibitors, primary screen, biochemical, colorimetric, uHTS; Recombinant Scp1, phosphopeptide, malachite green phosphate absorbance; 340,000 tested, 0.88% active; Carboxy-terminal domain RNA polymerase II polypeptide A small phosphatase 1 (Homo …; inhibition, % at 20 µM;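 active = inhibition above about 50% at 20 µM, limit read from the data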;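 also: plate controls were DMSO wells with enzyme for no effect and wells lacking enzyme for full effect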
# Target sequence (Q9GZU7 76-261 limits assumed): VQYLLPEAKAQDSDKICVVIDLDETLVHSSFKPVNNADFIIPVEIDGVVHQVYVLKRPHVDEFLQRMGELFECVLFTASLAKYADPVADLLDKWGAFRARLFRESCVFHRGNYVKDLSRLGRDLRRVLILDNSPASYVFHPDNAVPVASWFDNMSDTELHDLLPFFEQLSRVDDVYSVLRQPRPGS
#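 Test system – truncated SCP-1 phosphatase (76-261aa) · Reagent – Phosphorylated 17-residue peptide substrate · Incubation – 45 min room-temperature reaction, 5 min colour, 30 min stabiliser · Detection – colorimetric phosphate reagent with accelerator and stabiliser, absorbance at 630 nm · Measure – % inhibition at 20 µM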
# LMPTP block = LMPTP phosphatase inhibitors, primary screen, biochemical, fluorescence intensity, uHTS; recombinant LMPTP-A, OMFP fluorogenic substrate; inhibition, % at 20 µM; 360,000 tested, 0.22% active; AID 651560, 2012;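 active = compounds that cut the enzyme signal by at least half of the control window in the single-dose screen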;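 also: plate controls were DMSO wells with enzyme plus substrate for no effect and substrate without enzyme for full effect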
# Target sequence (P24666 whole entry, looked up): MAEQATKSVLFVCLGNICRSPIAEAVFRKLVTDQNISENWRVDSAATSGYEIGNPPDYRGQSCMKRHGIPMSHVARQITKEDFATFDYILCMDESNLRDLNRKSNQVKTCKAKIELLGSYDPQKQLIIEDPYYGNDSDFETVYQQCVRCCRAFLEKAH
#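 Test system: LMPTP-A phosphatase enzyme. Amount: LMPTP-A at 0.625 nM final in the reaction. Reagent: OMFP substrate, 400 µM final. Times: 50 min at room temperature. Signal: endpoint fluorescence intensity from OMFP dephosphorylation. Read-out basis: % inhibition. Benchmarks: no-enzyme and uninhibited controls.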
# GRK2 aptamer HTS = compounds blocking aptamer binding on GRK2 – biochemical, human GRK2, bead flow cytometry, HTS, primary screen. FAM-aptamer displacement from GRK2. inhibition of aptamer binding, % at 10 µM. 330,000 tested, 0.59% active. AID 488847, 2010;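 active = inhibition of aptamer binding above 40%, roughly 3 SD of noise, on plates passing a quality check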;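 also: median bead fluorescence of bound FAM aptamer so fluorescent compounds give negative values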
# STEP inh = STEP phosphatase inhibitors, primary screen, biochemical, fluorescence intensity, uHTS; Tyrosine-protein phosphatase non-receptor type 5 (Homo sapiens), P54829; recombinant STEP, OMFP fluorogenic substrate; 360,000 tested, 0.25% active; inhibition, % at 20 µM; AID 588621, 2011;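 active = inhibition at 20 µM, scaled per plate between control wells, above about 37%, limit read from the data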;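 also: 0% = DMSO with enzyme and substrate and 100% = substrate only without enzyme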
#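 medium = Bis-Tris buffer pH 6.0, 2.5 mM DTT, 0.005% Tween 20 | test system = STEP (striatal-enriched tyrosine phosphatase) enzyme, cell-free | measure = normalized % inhibition | compound dosing = 20 µM, 1% DMSO | also added = 25 µM OMFP | schedule = reaction 20 min, ambient temperature | measured by = fluorescence read at 480 nm ex / 540 nm em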
# An asterisk follows results filed as active; . = no result given.
SMILES,DNMT1 block,SUMO1 PPI mod,Scp1 inh,LMPTP block,GRK2 aptamer HTS,STEP inh
O=C(NC1CCCC1)c1sc(=S)n2c1[nH]c(=O)c1ccccc12,-2.3,9.6,57.5*,0.4,4.0,18.7
COC(=O)c1ccsc1NC(=O)CCS(=O)(=O)c1ccccc1,-0.1,0.3,-7.6,1.0,3.0,0.6
CC[C@H]1O[C@H](C)CC2=C1C(=O)OC(C)(C)O2,.,-5.2,.,-2.0,.,.
CC(=O)COC(=O)C1CCN(S(=O)(=O)c2cc([N+](=O)[O-])ccc2Cl)CC1,55.9*,-13.3,45.0,2.6,3.0,10.5
CCN(CC)c1ccc(/C=N/NC(=O)c2cccc(S(=O)(=O)Nc3ccccc3OC)c2)c(O)c1,-9.9,4.9,16.8,3.6,70.0*,-0.6
CCOC(=O)C1(C)CCCCCN1C(=O)c1ccc(OC)cc1 (centres undefined),-2.3,5.1,.,-1.7,.,-1.1
Nc1ncnc2c1ncn2C1OCC(O)C1O (centres undefined),-0.5,4.8,.,0.3,.,-3.3
CCCCN1C(=O)C(CC(=O)NC2CCCCC2)CC(C(=O)N2CCCCCC2)=C1C (centres undefined),.,2.1,.,-3.2,.,.
CCOC(=O)[C@]12CCC=C1N(Cc1ccccc1)C(=O)[C@H](CC(=O)NCc1cccs1)C2,.,-1.4,.,-1.4,.,.
COc1ccc(CC(=O)Nc2ccc(S(=O)(=O)Nc3cc(C)nc(C)n3)cc2)cc1OC,0.1,-4.8,.,-0.9,.,-0.8
CC(=O)Oc1ccc(-c2csc(Nc3ccc(S(N)(=O)=O)cc3)n2)cc1,-4.8,-0.2,-11.6,0.9,1.0,-1.7
O=c1[nH][nH]c(=S)n1C1CCCCC1,.,.,72.5*,.,1.0,.
Cn1nc(-c2ccccn2)nc2c(=O)n(C)c(=O)nc1-2,98.0*,33.6,-13.9,67.7*,0.0,67.4*
O=[N+]([O-])c1ccc(N/N=C/c2cccc(O)c2)cc1,-20.9,-33.6,-12.3,6.6,0.0,1.2
Cc1cc(C)cc(C(O)c2ncc(-c3cccc(F)c3)[nH]2)c1 (centres undefined),2.0,5.7,.,-1.2,.,1.7
O=C(Nc1cccnc1Cl)c1cc(-c2cccc(O)c2)on1,-2.4,72.3*,-3.0,0.6,1.0,-2.3
CC1=NN(c2ccc(C(=O)O)cc2)C(=O)/C1=C\c1ccc(OC(=O)c2cccs2)cc1,4.7,28.9,51.8*,14.2,4.0,4.5
CCOc1c(OC(C)=O)ccc(/C=C2\N=C(SCC)SC2=O)c1[N+](=O)[O-],-15.7,-34.8,-14.1,0.4,100.0*,1.7
Fc1ccc(-c2nc3ccc(Cl)cn3c2Cc2cccc(F)c2)cc1,3.1,5.4,.,4.6,.,1.9
O=C1[C@@H](Oc2ccccc2)[C@@H](c2ccccc2)N1c1ccccc1,16.3,1.8,1.3,-2.2,41.0*,-1.8
COc1cccc(-c2cc(CNC(=O)[C@H]3O[C@@H](n4ccc(=O)[nH]c4=O)[C@H](O)[C@@H]3O)no2)c1,0.0,5.2,.,-1.5,.,-1.0
O=C(COC(=O)c1c2c(nc3ccccc13)/C(=C/c1ccco1)CC2)NC1CCCC1,86.4*,18.0,77.8*,47.5,.,18.4
N=C(N)c1ccc(N=Nc2c(O)ccc3c2[nH]c2ccccc23)cc1,50.7*,129.2*,9.6,22.6,.,17.4
COc1ccccc1NC(=O)COC(=O)c1ccc2c(c1)OCCO2,3.7,-2.9,-4.6,2.1,2.0,2.3
O=C(CNC(=O)c1cccc(N2C(=O)c3ccccc3C2=O)c1)Nc1ccc(F)c(F)c1,8.1,-7.7,-2.2,1.0,0.0,0.7
SMILES,DNMT1 block,SUMO1 PPI mod,Scp1 inh,LMPTP block,GRK2 aptamer HTS,STEP inh
Cc1ccc(N2C(=O)c3cccc4c(N)ccc(c34)C2=O)c2cccnc12,47.7,-13.2,67.2*,40.4,0.0,-22.6
O=C(O)c1cc(O)c2c(c1)[C@@H]([C@H]1c3cc(C(=O)O)cc(O)c3C(=O)c3c(O[C@@H]4O[C@H](CO)[C@@H](O)[C@H](O)[C@H]4O)cccc31)c1cccc(OC3O[C@H](CO)[C@@H](O)[C@H](O)[C@H]3O)c1C2=O (some centres undefined),97.8*,119.3*,92.4*,92.4*,97.0*,97.6*
CCOC(=O)C1=C(C)N=c2sc(=Cc3ccc(OCC(=O)O)cc3)c(=O)n2C1c1ccc(SC)cc1 (centres undefined),89.5*,106.5*,.,65.0*,.,93.5*
O=C1OC(Cc2ccccc2)(c2ccccc2)c2ccccc21 (centres undefined),0.1,8.8,.,1.4,.,1.4
O=C(NNC(=S)Nc1ccccc1)c1cc(Br)ccc1Cl,-0.1,1.3,-7.2,-0.4,46.0*,0.6
Cc1nn(C)c(C)c1N1C(=O)c2cccc3c(N)ccc(c23)C1=O,93.4*,-47.0,-11.1,-11.2,4.0,-150.2
Cc1ccc(C(=O)N(C)Cc2nc3ccccc3c(=O)[nH]2)cc1NC(=O)c1ccco1,1.3,-0.2,-1.0,3.0,0.0,2.3
CC1=CC(=O)Nc2ncccc2O1,-3.9,-19.6,.,-1.0,.,-0.9
O=S(=O)(c1ccccc1)N1CC2CC(Br)C(Br)CC21 (centres undefined),1.6,2.7,.,-2.3,.,0.3
CCOC(=O)c1c(C)[nH]c(C(=O)N(C)CC(=O)Nc2ccc(OCC)c(OCC)c2)c1C,-2.0,-3.0,.,0.5,.,-2.6
C=CCn1c(=O)/c(=C2/Sc3ccccc3N2CC)s/c1=C1/C(=O)NN=C1C,.,.,.,.,42.0*,.
O=C1S/C(=C\c2ccc(O)c([N+](=O)[O-])c2)C(=O)N1c1ccccc1Cl,-5.3,-15.4,-7.7,-10.2,4.0,5.8
C=CCn1c(N)c(C(=O)NCC2CCCO2)c2nc3ccccc3nc21 (centres undefined),8.6,43.9*,-13.5,3.9,2.0,0.0
CCn1cc(C(=O)O)c(=O)c2cc(F)c(N3CCN(C(=S)NC(=O)c4ccccc4Cl)CC3)cc21,-0.2,26.6,-10.7,62.5*,0.0,6.5
CC(=O)Nc1ccc(NC(=O)c2cc(-c3ccc(C)cc3O)n[nH]2)cc1,-5.5,74.4*,2.2,-0.3,0.0,2.6
